Measurements collected from several papers.
Each line is one published result; the experiments were not run side by side.
Action: inhibitor
CDK5 with p35: Cyclin-dependent kinase 5, with p35 (CDK5, Homo sapiens, UniProt Q00535)
CDK5 with p25: Cyclin-dependent kinase 5, with p25 (CDK5, Homo sapiens, UniProt Q00535)
CDK5: Cyclin-dependent kinase 5 (CDK5, Homo sapiens, UniProt Q00535)

SMILES | target | test | test system | conditions | inhibition
Cc1ccc(-n2nc(C(C)(C)C)cc2NC(=O)Nc2ccc(OCCN3CCOCC3)c3ccccc23)cc1 | CDK5 with p35 | enzyme activity |  | 10 µM | -26%
CC[C@H](C)[C@H](NC(=O)[C@H](CCC(N)=O)NC(=O)[C@H](CC(C)C)NC(=O)[C@H](CCSC)NC(=O)[C@H](CCCCN)NC(=O)[C@H](CO)NC(=O)[C@H](CO)NC(=O)[C@H](CCSC)NC(=O)[C@H](CC(C)C)NC(=O)[C@H](CC(N)=O)NC(=O)[C@@H](NC(=O)[C@@H](NC(=O)[C@H](CO)NC(=O)[C@H](CC(C)C)NC(=O)[C@H](CS)NC(=O)[C@H](CCCNC(=N)N)NC(=O)[C@H](CC(=O)O)NC(=O)[C@H](Cc1c[nH]c2ccccc12)NC(=O)[C@H](Cc1ccccc1)NC(=O)[C@H](C)NC(=O)[C@H](CCC(=O)O)NC(=O)[C@@H](N)CCCCN)C(C)C)[C@@H](C)CC)C(=O)N[C@@H](CC(N)=O)C(=O)N[C@@H](C)C(=O)O | CDK5 with p25 | enzyme activity, radiometric |  | 250 µM | 59%
CNCc1ccc(-c2cc(-c3nc(-c4ccc(S(=O)(=O)C(C)C)cc4)cnc3N)on2)cc1 | CDK5 with p35 | enzyme activity |  | 2 µM | 16%
COc1cc2ncnc(Nc3ccc(Oc4ccccc4)c(C)c3C)c2cc1OC | CDK5 with p25 | enzyme activity |  | 1 µM | 3%
CN(C)C1CCN(CC#Cc2nn(C3CCCC3)c3nc(NCc4ccccc4)ncc23)C1 (centres unmarked) | CDK5 with p25 | enzyme activity, FRET |  | 0.1 µM | 1%
CCN1CCN(Cc2ccc(NC(=O)c3ccc(C)c(Oc4ccnc5[nH]ccc45)c3)cc2C(F)(F)F)CC1 | CDK5 | target engagement in cells, chemoproteomics | Huh-7 | 10 µM | -42.6%
Nc1nc(Nc2ccc(S(N)(=O)=O)cc2)sc1C(=O)c1ccccc1[N+](=O)[O-] | CDK5 | enzyme activity |  | 0.1 µM | 95 to 96%
COc1cc(-c2cc(-c3ccc(N4CCNCC4)cc3)cnc2C)cc(OC)c1OC | CDK5 with p25 | enzyme activity |  | 1 µM | 3%
COc1cc2ncnc(Nc3ccc(Oc4ccccc4)cc3C)c2cc1OC | CDK5 with p35 | enzyme activity |  | 1 µM | 7%
CN1CC(Oc2cnc(C#N)cc2-c2ccn3nc(NC(=O)C4CC4)cc3c2)C1 | CDK5 with p25 | enzyme activity |  | 1 µM | 4%
CCOc1cc(-c2nncn2C)ccc1Nc1ncc2cc(C)nc(NCC(C)(C)C)c2n1 | CDK5 with p25 | enzyme activity, FRET |  | 1 µM | 49%
